In data set [1] the target is T1, CYP1A1 (Mus musculus, UniProt P00184).
T1 sequence (P00184 whole entry): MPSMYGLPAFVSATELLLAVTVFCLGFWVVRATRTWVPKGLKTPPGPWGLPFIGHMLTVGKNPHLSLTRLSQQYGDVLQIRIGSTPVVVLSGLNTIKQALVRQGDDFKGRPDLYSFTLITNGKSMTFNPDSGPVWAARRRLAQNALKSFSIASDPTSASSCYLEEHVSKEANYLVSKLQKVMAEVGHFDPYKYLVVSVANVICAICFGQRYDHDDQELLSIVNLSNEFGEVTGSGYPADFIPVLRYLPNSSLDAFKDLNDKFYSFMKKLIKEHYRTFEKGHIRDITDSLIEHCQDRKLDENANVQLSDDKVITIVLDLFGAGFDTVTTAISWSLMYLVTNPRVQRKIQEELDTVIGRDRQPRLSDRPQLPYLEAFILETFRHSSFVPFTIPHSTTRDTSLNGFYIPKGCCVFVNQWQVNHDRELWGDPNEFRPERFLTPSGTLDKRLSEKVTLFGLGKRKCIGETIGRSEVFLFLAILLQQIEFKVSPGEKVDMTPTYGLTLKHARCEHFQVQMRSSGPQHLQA
Briefly: Induction of CYP1A1 activity in mouse Hepa-1c1c7 cells assessed as induction ratio at 10 uM after 48 hrs by EROD assay relative to control. The data set is classed as ADME, cell-based. The method, boiled down: (§1)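 About 10,000 Hepa1c1c7 cells/well cultured 24 h, then compound (0.5% DMSO final) for 48 h, at roughly 4 × the concentration doubling NQO1 activity. After PBS wash, cells given 5 µM 7-ethoxyresorufin plus 2 mM salicylamide, 37 °C, 40 min; resorufin fluorescence ex 530/em 590 nm, corrected for compound fluorescence. Ratio = (treated − blank)/(DMSO control − blank); mean ± SD, n = 3.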

Data set [2] in a line: Cytotoxicity against mouse Hepa-1c1c7 cells after 48 hrs by MTT assay. The note with it: hepa-1c1c7, 48 h. It counts as cell-based. An outline of the steps:
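Murine hepatoma cells in α-MEM with 10% heat- and charcoal-treated fetal calf serum, passages 6–17; MTT read-out as for the cancer lines but with 48 h compound exposure. Highest concentration tested 25 µM. IC50 from survival-versus-concentration curve; mean and SD, n = 3.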
(In general: Tetrazolium assays rely on reduction of a dye to a coloured formazan, in cell work by metabolically active cells.)

In data set [3] the target is NAD(P)H dehydrogenase [quinone] 1 (Mus musculus) (UniProt Q64669). Briefly: Induction of NQO1 activity in mouse Hepa-1c1c7 cells assessed as induction ratio at 10 uM after 48 hrs by MTT assay relative to control. The data set is classed as cell-based. The method, boiled down:
(§2)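 Hepa1c1c7 cells, 10,000 per well, 24 h, were then treated 48 h (DMSO ≤0.5%). Digitonin/EDTA lysates were assayed for menadione-dependent MTT-formazan formation using a G6P/G6PDH NADPH-generating mix with FAD at pH 7.4. The reaction ran 5 min, was stopped with dicoumarol, and read at A590. Degree of induction = (A test − blank)/(A control − blank). Ratios were read off the induction–concentration plot at the EROD test concentration.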

Data set [4] deals with HCT-116. In words: Antiproliferative activity against human HCT116 cells after 72 hrs by MTT assay. The note with it: HCT-116, 72 h. The data set is classed as functional, cell-based. The method, boiled down:
(§3)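 Cells seeded at 10,000 (MCF7), 4000 (HCT116) or 5000 (CCL186) per well and grown 24 h; MCF7 and CCL186 in EMEM with pyruvate, glutamine, 10% FBS; HCT116 in McCoy's 5A with 10% FBS. Compounds from DMSO stocks (≤1% DMSO final), 72 h exposure; MTT 0.5 mg/ml for 3 h, formazan in DMSO read at 590 nm. IC50 from sigmoidal survival curve, three separate occasions.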

The test system of data set [5] is MCF7. Briefly: Antiproliferative activity against human MCF7 cells after 72 hrs by MTT assay. Conditions: MCF7, 72 h. The data set is classed as functional, cell-based. The method, boiled down:
as §3

Data set [6] can be described thus: Antiproliferative activity against human CCL186 cells after 72 hrs by MTT assay. It counts as cell-based. Conditions: CCL186, 72 h. The method, boiled down:
as §3

The subject of data set [7] is MCF7. Briefly: Selectivity ratio of IC50 for human CCL186 cells to IC50 for human MCF7 cells. The method, boiled down:
(§4)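 MTT assay. MCF7 and CCL186 cells were grown in EMEM/10% FBS, HCT116 in McCoy's 5A/10% FBS. Seeding was 10,000 (MCF7), 4000 (HCT116) and 5000 (CCL186) cells per well, 24 h. Compound exposure was 72 h, DMSO ≤1% final. MTT 0.5 mg/ml for 3 h, formazan dissolved in DMSO, A590. IC50 came from sigmoidal survival curves, with 3 separate occasions per concentration. Ratio = IC50 CCL186 / IC50 of the cancer line.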

Data set [8] can be described thus: Selectivity ratio of IC50 for human CCL186 cells to IC50 for human HCT116 cells. The data set is classed as ADME, cell-based, HCT-116. Conditions: CCL186 cells and HCT116 cells, read-out: Ratio IC50. An outline of the steps:
as §4

Data set [9] concerns HCT-116. Briefly: Cell cycle arrest in human HCT116 cells released from G1 block assessed as accumulation at sub G1 phase at 15 uM after 24 hrs by flow cytometry. It counts as functional. For orientation: In flow cytometry, cells or beads pass a laser one at a time.
Data set [10] relates to HCT-116. In words: Cell cycle arrest in human HCT116 cells released from G2 block assessed as accumulation at sub G1 phase at 15 uM after 24 hrs by flow cytometry. The data set is classed as functional.
Data set [11] has as its system HCT-116. In words: Cell cycle arrest in human HCT116 cells released from G1 block assessed as accumulation at G1 phase at 15 uM after 24 hrs by flow cytometry. It counts as functional.
Data set [12] concerns HCT-116. In words: Cell cycle arrest in human HCT116 cells released from G2 block assessed as accumulation at G1 phase at 15 uM after 24 hrs by flow cytometry. It counts as functional.
For data set [13], the system named is HCT-116. In words: Cell cycle arrest in human HCT116 cells released from G1 block assessed as accumulation at S phase at 15 uM after 24 hrs by flow cytometry. It counts as functional.
Data set [14] relates to HCT-116. Briefly: Cell cycle arrest in human HCT116 cells released from G2 block assessed as accumulation at S phase at 15 uM after 24 hrs by flow cytometry. It counts as functional.
Data set [15] deals with HCT-116. In words: Cell cycle arrest in human HCT116 cells released from G1 block assessed as accumulation at G2/M phase at 15 uM after 24 hrs by flow cytometry. The data set is classed as functional.
Data set [16] deals with HCT-116. Briefly: Cell cycle arrest in human HCT116 cells released from G2 block assessed as accumulation at G2/M phase at 15 uM after 24 hrs by flow cytometry. The data set is classed as functional.
In data set [17] the target is NAD(P)H dehydrogenase [quinone] 1 (Mus musculus) (UniProt Q64669). In words: Induction of NQO1 activity in mouse Hepa-1c1c7 cells assessed as induction ratio at 0.05 uM after 48 hrs by MTT assay relative to control. It counts as cell-based. The method, boiled down: as §2
Sequence of NAD(P)H dehydrogenase [quinone] 1 (Mus musculus) (Q64669 whole entry): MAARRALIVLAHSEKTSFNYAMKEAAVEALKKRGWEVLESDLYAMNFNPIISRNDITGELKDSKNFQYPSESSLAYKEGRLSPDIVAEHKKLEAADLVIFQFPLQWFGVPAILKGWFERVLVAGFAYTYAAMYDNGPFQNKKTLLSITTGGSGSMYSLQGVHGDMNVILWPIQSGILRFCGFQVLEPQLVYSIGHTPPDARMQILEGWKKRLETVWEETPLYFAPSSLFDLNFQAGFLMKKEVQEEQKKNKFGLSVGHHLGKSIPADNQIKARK
Data set [18] addresses T1, CYP1A1. In words: Induction of CYP1A1 activity in mouse Hepa-1c1c7 cells assessed as induction ratio at 0.05 uM after 48 hrs by EROD assay relative to control. The data set is classed as ADME, cell-based. The method, boiled down:
as §1

For data set [19], the target named is T1, CYP1A1. Briefly: Induction of CYP1A1 activity in mouse Hepa-1c1c7 cells assessed as induction ratio at 0.5 uM after 48 hrs by EROD assay relative to control. The data set is classed as ADME, cell-based. The method, boiled down: as §1
In data set [20] the test system is HCT-116. In words: Cell cycle arrest in human HCT116 cells released from G1 block assessed as accumulation at sub G1 phase at 5 uM after 24 hrs by flow cytometry. It counts as functional.
Data set [21] concerns HCT-116. In words: Cell cycle arrest in human HCT116 cells released from G2 block assessed as accumulation at sub G1 phase at 5 uM after 24 hrs by flow cytometry. The data set is classed as functional.
In data set [22] the test system is HCT-116. Briefly: Cell cycle arrest in human HCT116 cells released from G1 block assessed as accumulation at G1 phase at 5 uM after 24 hrs by flow cytometry. The data set is classed as functional.
The test system of data set [23] is HCT-116. Briefly: Cell cycle arrest in human HCT116 cells released from G2 block assessed as accumulation at G1 phase at 5 uM after 24 hrs by flow cytometry. It counts as functional.
For data set [24], the system named is HCT-116. Briefly: Cell cycle arrest in human HCT116 cells released from G1 block assessed as accumulation at S phase at 5 uM after 24 hrs by flow cytometry. It counts as functional.
Data set [25] relates to HCT-116. In words: Cell cycle arrest in human HCT116 cells released from G2 block assessed as accumulation at S phase at 5 uM after 24 hrs by flow cytometry. It counts as functional.
The test system of data set [26] is HCT-116. In words: Cell cycle arrest in human HCT116 cells released from G1 block assessed as accumulation at G2/M phase at 5 uM after 24 hrs by flow cytometry. The data set is classed as functional.
Data set [27] concerns HCT-116. Briefly: Cell cycle arrest in human HCT116 cells released from G2 block assessed as accumulation at G2/M phase at 5 uM after 24 hrs by flow cytometry. The data set is classed as functional.
The target of data set [28] is NAD(P)H dehydrogenase [quinone] 1 (Mus musculus) (UniProt Q64669). Briefly: Induction of NQO1 activity in mouse Hepa-1c1c7 cells assessed as induction ratio at 0.5 uM after 48 hrs by MTT assay relative to control. It counts as cell-based. An outline of the steps:
as §2

The source of these data is ChEMBL document CHEMBL1153905, “Functionalized 3-benzylidene-indolin-2-ones: inducers of NAD(P)H-quinone oxidoreductase 1 (NQO1) with antiproliferative activity” (Bioorg Med Chem, 2009).

By fold induction is commonly meant the ratio of treated to control signal. Usually IC50 stands for the point on the concentration scale where inhibition reaches its midpoint. A high value points to lower potency. `O=C1Nc2ccccc2/C1=C\c1ccccn1`: the fold induction at 48 h, 10 µM at CYP1A1 [1] turned out to be 1.08. In data set [2], this molecule displayed a half-maximal inhibitory concentration (IC50) of 19.9 µM. Besides, the Ratio in [3] is 3.92.

As for `O=C1Nc2ccccc2/C1=C\c1ccc(Cl)cc1Cl`, the fold induction at 48 h, 10 µM on CYP1A1 [1] was determined as 1.21. Moreover, in data set [2], the IC50 worked out at 10.6 µM. For the same molecule, the Ratio in data set [3] came out at 4.24.

As for `O=C1Nc2cc(F)ccc2/C1=C\c1cccc(C(F)(F)F)c1`, the IC50 with HCT-116 [4] is 8.4 µM; with MCF7 [5] it was 8.9 µM; in data set [6], 7.5 µM; in data set [2] it was 2.2 µM. The “Ratio IC50” value in the data set with MCF7 [7] amounted to 0.9. For the same molecule, in data set [8], the selectivity ratio was found to be 0.8. For the same molecule, the Activity in the data set with HCT-116 [9] amounted to 12.68%; in the data set with HCT-116 [10] it was 2.49%; in the data set on HCT-116 [11], 64.93%; with HCT-116 [12], 64.15%; in the data set on HCT-116 [13] it was 8.04%; in the data set with HCT-116 [14] it was 8.82%. In addition, the Activity was 14.58% with HCT-116 [15] and 25% in the data set on HCT-116 [16]. Besides, in [17], the Ratio was determined as 3.31. In addition, the fold induction at 48 h, 0.05 µM on CYP1A1 [18] is 1.23.

For `COc1ccc2c(c1)NC(=O)/C2=C/c1cccc(C(F)(F)F)c1`, at CYP1A1 [19], the fold induction at 48 h, 0.5 µM came to 1.36. The IC50 in the data set with HCT-116 [4] worked out at 1.9 µM; in the data set on MCF7 [5] it was 3.8 µM; in data set [6], 5.4 µM; in data set [2], 2.6 µM. The “Ratio IC50” value with MCF7 [7] was determined as 2.8. The selectivity ratio in [8] worked out at 1.4. Further, the Activity is 4.39% with HCT-116 [20]; 20.69% in the data set with HCT-116 [21]; 17.5% in the data set on HCT-116 [22]; 30.55% with HCT-116 [23]; 19.12% with HCT-116 [24]; 17.96% in the data set on HCT-116 [25]. Also, the Activity turned out to be 59.16% in the data set on HCT-116 [26] and 31.58% in the data set with HCT-116 [27]. Moreover, in data set [28], the Ratio amounted to 4.22.
